Usually pKi stands for −log10 of the Ki, conventionally taken in molar units.

In one assay the test system is P388. The experiment in a line: Compound was tested for its antitumor activity to inhibit 50% of tumor cell growth in mouse leukemia P388 cell lines. The settings on record: read-out: ID50 (the source's name). Format: functional. A digest of the protocol:
(§1)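 L1210 and P388 murine leukemia cells were kept in RPMI 1640 with 10% fetal calf serum, penicillin and streptomycin, plus 1 mM β-mercaptoethanol added at 1% (L1210) or 2% (P388). Stocks were 1 mg/mL in 5% DMSO, diluted in water (0.5% DMSO at the top dose). Cells were plated at 3×10^4/mL and treated immediately for 72 h, then Coulter-counted as % of control; IC50 was taken from concentration–response curves.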

The test system of a further assay is L1210. The experiment in a line: Compound was tested for its antitumor activity to inhibit 50% of tumor cell growth in mouse leukemia L1210 cell lines. The format is functional. The settings on record: read-out: ID50 (the source's name). Summed up:
as §1

For assay [1], the target named is T1, Adenosine deaminase (Bos taurus, UniProt P56658).
T1 sequence (P56658 whole entry): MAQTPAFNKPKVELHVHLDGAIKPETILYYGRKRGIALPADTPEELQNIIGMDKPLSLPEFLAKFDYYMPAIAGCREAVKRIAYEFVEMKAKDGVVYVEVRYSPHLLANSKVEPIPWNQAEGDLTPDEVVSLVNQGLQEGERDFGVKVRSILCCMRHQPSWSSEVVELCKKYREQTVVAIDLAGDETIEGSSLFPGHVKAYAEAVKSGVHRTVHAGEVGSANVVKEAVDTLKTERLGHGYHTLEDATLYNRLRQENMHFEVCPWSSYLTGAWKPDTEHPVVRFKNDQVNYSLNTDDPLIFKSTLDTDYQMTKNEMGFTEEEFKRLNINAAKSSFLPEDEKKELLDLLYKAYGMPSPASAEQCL
The experiment in a line: Compound was tested for the inhibition of Adenosine deaminase from calf intestine.

Assay [2] has as its target T1, Adenosine deaminase. As to the kind of experiment: Compound was tested for the inhibition of Adenosine deaminase from calf intestine; NA indicates not active.

pIC50, pKi: −log10 of the molar value. Bounds are passed on as bounds.

On to `OC[C@H]1O[C@@H](n2cnc3/c(=N\O)[nH]cnc32)[C@H](O)[C@@H]1O`, for which the values for the pIC50 with P388 and in the assay with L1210 were 5.80 and 5.51, respectively.
As to `OC[C@H]1OC(n2cnc3c(NO)cc(Cl)nc32)[C@H](O)[C@@H]1O` (stereo partly specified), on Adenosine deaminase [1], the pKi was 4.16. The pIC50 is 4.22 in the assay with P388 and 4.04 in the assay on L1210.
`O=[N+]([O-])c1ccnc2c1ncn2[C@H]1C[C@H](O)[C@@H](CO)O1`: the Ki entry on Adenosine deaminase [2] was “Not Active”. Moreover, the pIC50 with P388 was 4.69; in the assay on L1210, 4.83.
`OC[C@H]1O[C@@H](n2cnc3c(NO)ccnc32)[C@H](O)[C@@H]1O` showed a pKi on Adenosine deaminase [1] of 5.92. In addition, the pIC50 in the assay on P388 was 5.31; with L1210, 5.28.
`Cc1ccc(C(=O)OC[C@H]2O[C@@H](n3cnc4c(NO)nc(Cl)nc43)C[C@@H]2OC(=O)c2ccc(C)cc2)cc1`: the Ki entry at Adenosine deaminase [2] was “Not Active”. The values for the pIC50 with P388 and with L1210 were 4.98 and 5.31, respectively.
For `Nc1ncnc2c1ncn2[C@@H]1O[C@H](CO)[C@@H](O)[C@@H]1O` [VIDARABINE], the pIC50 is 4.77 with P388 and 4.66 in the assay with L1210.
Regarding `Cc1ccc(C(=O)OC[C@H]2O[C@@H](n3cnc4c(NO)ccnc43)C[C@@H]2OC(=O)c2ccc(C)cc2)cc1`, on Adenosine deaminase [1], the pKi is 5.28. In addition, the pIC50 in the assay on P388 was 4.77; in the assay on L1210 it was 4.65.
In the case of `O=[N+]([O-])c1cc(Cl)nc2c1ncn2C1O[C@H](CO)[C@@H](O)[C@H]1O` (stereo partly specified), on Adenosine deaminase [2], the Ki result is “Not Active”. Besides, the pIC50 is 5.82 in the assay on P388 and 6.05 in the assay on L1210.
`OC[C@H]1OC(n2cnc3c(NO)nc(Cl)nc32)[C@H](O)[C@@H]1O` (stereo partly specified): at Adenosine deaminase [2], the Ki result was “Not Active”. Besides, the pIC50 in the assay with P388 is 4.12; with L1210 it was 4.03.
On to `Cc1ccc(C(=O)OC[C@H]2O[C@@H](n3cnc4c(NO)cc(Cl)nc43)C[C@@H]2OC(=O)c2ccc(C)cc2)cc1`, for which the Ki entry at Adenosine deaminase [2] is listed as “Not Active”. In addition, the pIC50 in the assay with P388 was 5.37; in the assay with L1210, 5.32.
`OC[C@H]1O[C@@H](n2cnc3c(NO)ccnc32)C[C@@H]1O` had a pKi on Adenosine deaminase [1] of 6.57. Besides, the pIC50 in the assay on P388 was 4.17; with L1210, below 4.00.

Source of the values: ChEMBL document CHEMBL1125590, “Purine and 1-deazapurine ribonucleosides and deoxyribonucleosides: synthesis and biological activity” (J Med Chem, 1991).
